# Laboratory results taken from the EternaBench riboswitch data.
# Tested on: MS2 coat protein
# Assay: apparent Kd, MS2 coat protein; higher = weaker binding; RNA-MaP array
# Outline: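 Sequenced DNA templates on an Illumina sequencing chip were transcribed into the designed RNAs. These were incubated at room temperature in Tris-HCl pH 7.5 buffer containing KCl, MgCl2, BSA, DTT, tRNA and Tween20 with fluorescently labeled MS2 coat protein at 1.5 nM to 3 μM, with or without input ligand. Apparent Kd is the median of binding-curve fits per cluster, and designs with fewer than 10 clusters measured were excluded.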
# [1] = designed as: ON switch for flavin mononucleotide, no ligand
# [2] = ligand present: flavin mononucleotide, designed as: ON switch for flavin mononucleotide
# [3] = designed as: OFF switch for flavin mononucleotide, no ligand
# [4] = ligand present: flavin mononucleotide, designed as: OFF switch for flavin mononucleotide
# [5] = designed as: OFF switch for theophylline, no ligand
# [6] = ligand present: theophylline, designed as: OFF switch for theophylline
# [7] = designed as: ON switch for theophylline, no ligand
# [8] = ligand present: theophylline, designed as: ON switch for theophylline
# [9] = designed as: OFF switch for tryptophan, no ligand
# [10] = ligand present: tryptophan, designed as: OFF switch for tryptophan
Sequence,apparent Kd [1],apparent Kd [2],apparent Kd [3],apparent Kd [4],further results
CGCACACAGCAACCAAAAUAAACAUGAGGAUCACCCAUGUCACAGGAUAUGGCGAACCCAGGCGACCAGAAGGGUGUAAACACA,26.6 nM,18.6 nM,–,–,–
GUCAGGUGGACAGGAUAUCGUGCUCGUAGACAUGAGGAUCACCCAUGUUCGCUCUUCUUCGGCAUCGAGAAGGGUCUCCAAUCU,–,–,34.8 nM,35.8 nM,–
CCUAUUCCUACGGAUACCAGACGAUCCGUGGCGUGUGUGAACAUGAGGAUCACCCAUGUAGUCCCUUGGCAGCCGAUGCGGGUAA,–,–,–,–,apparent Kd [5]: 34.3 nM; apparent Kd [6]: 132 nM
CUGCCACAGAUAGAUACCAGAGGCGUGCAAGCUACAGCUCACAUGAGGAUCACCCAUGUUCUCCCUUGGCAGCUACGGUGUAAGG,–,–,–,–,apparent Kd [5]: 16.6 nM; apparent Kd [6]: 17.4 nM
GGUGAAUUAGUGAGGAUAUGAUAGACAAACAAAAUACAGAAGGCACAUGAGGAUCACCCAUGUGACGGAGAGAA,–,–,6.31 nM,5.93 nM,–
CAGUGCGACUCAGGAUAUCAGAACACUAAGGCGUGAGAAGGGAGAACGACACAUGAGGAUCACCCAUGUUAGAGGGAAUGCAUG,–,–,37.6 nM,43.7 nM,–
UCGAUAAGAGGAUAUACGUGAUAGUUCUCCUCCCUAUGACUACAUGAGGAUCACCCAUGUAGAAGGCUUAACGG,–,–,6.31 nM,6.54 nM,–
GUGAUACUUGGAGGAUAUGCUUUCACCUGGUACUCUAUUACAGUGACAUGAGGAUCACCCAUGUAGCAGAAGGCCAGUCAUCGA,18.8 nM,9.73 nM,–,–,–
AACAGAAGGCAAGGAUAUAAGGGACCCCCAACAUGAGGAUCACCCAUGUUCUAUGAGGCCGAAUUUUAGAAGGUGCGGGACUAG,43.9 nM,32.2 nM,–,–,–
UGUCAGGUCCAUAACAUGAGGAUCACCCAUGUAAGGCAUGAGCAGGAUAUCAAAAGUCGUAAGACAGAGAAGGGCUAAAUGACC,–,–,7 nM,7.51 nM,–
UAGAAACGUACGGCCGCCACUCGGAAUUGGCUCAGACCAUACGUACAUGAGGAUCACCCAUGUUAGAGGACCGGGUAUAAUCUAA,–,–,–,–,"apparent Kd (designed as: ON switch for tryptophan, no ligand): 26.7 nM; apparent Kd (ligand present: tryptophan, designed as: ON switch for tryptophan): 20.3 nM"
CGUCUAGUUGAGAAGGAUUCGGCGUCGGUCAUGUUAAUCUGGAAACAUGAGGAUCACCCAUGUCAAUAGGAUAUCAGGGCACUA,–,–,11.2 nM,12.8 nM,–
GGAUUAAGCUAGAAGGUACGAUCACCGUGAUGGUAAGGAUAUAGAACGAUGCCGAUUCCAACAUGAGGAUCACCCAUGUUCCUA,447 nM,260 nM,–,–,–
AUGCGCUAUAUGGAUACCAGUAUGAUAAUUGACAUGAGGAUCACCCAUGUGAGCUCUACCUACCCUUGGCAGCCAACCCUAUUUG,–,–,–,–,apparent Kd [7]: 21.9 nM; apparent Kd [8]: 22.9 nM
CCUUAAGCAUAAGGAUAUAAGUUUUGACUAAGUUUAGAAGGUAUGCUUGCAAGAUCCGGCAAUAACAUGAGGAUCACCCAUGUG,–,–,27.6 nM,21.3 nM,–
AUAACAGUGUCGGCCGCCACUAGAACACAUGAGGAUCACCCAUGUGGUGGUACCUCCUAAGACGAUAGGACCGGGACCCAUCUAC,–,–,–,–,apparent Kd [9]: 134 nM; apparent Kd [10]: 95.2 nM
GGUCCACAUGAGGAUCACCCAUGUAAGGAUAUCCUGUUUUCUGGUUUAGAGUCGCGAAGGAGAAGGUACAUUAA,–,–,22.5 nM,41.1 nM,–
CUGAGGUUAGGAUAUCUUCUGUUAUCUUCACGAUGAUAAACAGAGAAGGAACAUGAGGAUCACCCAUGUGGUCU,–,–,135 nM,99.8 nM,–
AAAUACGUAAAACAUGAGGAUCACCCAUGUACAUUUAUUACCAGAAGGAGCGCUAAAAGUACCAGCUAGGAUAUGGGAAGCAAC,8.05 nM,5.83 nM,–,–,–
UCCUCGUAUUAAGGAUAUAGAAAAGUCACAUGAGGAUCACCCAUGUCUAAGGACGCACUAUGAGUCUAGAAGGUAAUCCGGAAU,78.9 nM,65.5 nM,–,–,–
UGUCAAUCGCCGGAUACCAGCCUAACUGAAGGAAAUCUAAACAUGAGGAUCACCCAUGUAGGCCCUUGGCAGCCGAGUAAGUACA,–,–,–,–,apparent Kd [5]: 40.3 nM; apparent Kd [6]: 125 nM
UAAAUCUUACAACACAUGAGGAUCACCCAUGUACGGGCGGGAUAGGAUAUCGAAAUGGUCUCAAACGAGAAGGAUCCUUCUUAU,46.7 nM,27.8 nM,–,–,–
CAUAGAGCUAAGAAGGCGUACGGAGACAGCAUACGAGGAUAUUAACGUCCAUGAACAUGAGGAUCACCCAUGUCGAAAACCAAA,8.42 nM,8.15 nM,–,–,–
GUGAAACAUGAGGAUCACCCAUGUUAGGAUAUAACGCGACGGCAGGGAUCUGCGCUACUUAGAAGGAACGGGAC,–,–,11.5 nM,9.73 nM,–
AGCGCGAAUAGAUCCAAAGUUAUUAGUGAGCGAGGACCGGUACGGCCGCCACUCGUGGCUCUACAUGAGGAUCACCCAUGUACAU,–,–,–,–,apparent Kd [9]: 354 nM; apparent Kd [10]: 432 nM
AGUAACGGAACAUGAGGAUCACCCAUGUCAAAAGAUAAGACAAAGGAUAUCAGAUAAAGACCAAAUGAGAAGGUUGGAAGACAA,43 nM,31.4 nM,–,–,–
GGUCUGCCAUUUCAGGAUAUGCUCAGUGCAACAUGAGGAUCACCCAUGUCAGGCUCGAACGACUCGCAGAAGGGAAGUCACGGAUG,102 nM,61.4 nM,–,–,–

Sequence,apparent Kd [1],apparent Kd [2],apparent Kd [3],apparent Kd [4],further results
AACGACAUGAGGAUCACCCAUGUAUACGACCGAAGUGUACGGUAGGAUAUCGACAGCAUAGAUAACGAGAAGGACCCUUUUGGA,18.1 nM,11.8 nM,–,–,–
GAUUGAGUUCUAGGAUAUCCAGAGCGGCGUGGGACAUGAGGAUCACCCAUGUGCUCUAUGAUCAUGGAGAAGGAGAACCCCGUU,–,–,37.3 nM,46 nM,–
AUUAUGUAAGGAUAUCGAGAAAUAAAGAAUCUAGUCAGCCACGAGAAGGAACAUGAGGAUCACCCAUGUGGAUA,–,–,13.8 nM,12.2 nM,–
GAGAGGAGGGAGAAGGAGAUAGUCUUCGGCAAUCUAGGAUAUCCACGUAGGGAAUCUCACAUGAGGAUCACCCAUGUUCAGCCG,–,–,34.8 nM,31.7 nM,–
ACGAGACGUCUGGAUACCAGCCCAGCGAUAAACAUGAGGAUCACCCAUGUCAAACCACCCGGCCCUUGGCAGCCACGUACCUCAC,–,–,–,–,apparent Kd [7]: 14.5 nM; apparent Kd [8]: 10 nM
GAUCAACAUGAGGAUCACCCAUGUUAGGAUAUCACACCGGAAAGUGAAAUGCUUUUCUUGAGAAGGAACAAGGC,–,–,7.91 nM,7.28 nM,–
UUGAUCGCUCAGAAGGACGCGCAGGACCAAGCCGUAGGAUAUGACGAAUGCUAACGGAGUCCACAUGAGGAUCACCCAUGUGCA,65.2 nM,18.9 nM,–,–,–
AUAAAACAUGAGGAUCACCCAUGUAUAGAAAGCGCAGGAUAUAGGUGAUCAUAGUACUAUCAAGAAGGGCGGAACC,217 nM,184 nM,–,–,–
CACCCUAAAGGAUAUACAGCAUAGAAAACGGGUAAGUCUAAACAUGAGGAUCACCCAUGUAGAAGGUUAGAAUU,–,–,14.8 nM,14.5 nM,–
GGGAAACUCUACACUCACAACACAUGAGGAUCACCCAUGUUAAGAAGGUUCAGAACGGGCAAUCGAAAGGAUAUUAGGAUGGCU,–,–,10.7 nM,10.2 nM,–
GAUAUGGUGGCUCAGGAUAUGCAAGGCUUAACAUGAGGAUCACCCAUGUUAUUUAAUGUGCAAGCGCAGAAGGGAGCUUGGCAAAA,9.39 nM,5.53 nM,–,–,–
GCACGGAAAGGAUAUACAUGAGGAUCACCCAUGUUUCUUCUCAGGGCAAUUACCACAUGUAGAAGGUUCUCCAG,–,–,29.4 nM,39.8 nM,–
UUCUUACAUGAGGAUCACCCAUGUCUACACCCUACAGGAUAUGAUGCGGUGAAGACCAAUUCAGAAGGGUAAGGUC,84.1 nM,22.9 nM,–,–,–
GUUGCCCAGCGAGGAUAUGUGAACCGGCUGCUCACAGAAGGCGCAAAUGAUUUUCAUUAUUCCCGACAUGAGGAUCACCCAUGU,–,–,21.9 nM,16.3 nM,–
AUUAGGCUGCAGGAUAUGAAUCAUGUAACAAUUUCAGAAGGGCAUACAUGAGGAUCACCCAUGUAGUGAUCCGC,–,–,109 nM,220 nM,–
CCGAGGGUAGGAUAUUAGCACUUCUACAUGAGGAUCACCCAUGUACCUCAUCAUGAUGCCUAAGAAGGACCAGUGU,–,–,65.7 nM,158 nM,–
CCUUAGAUACAUGAGGAUCACCCAUGUCACCAGCAACCUGACGAGGAUAUAUAGGCCAAAUAACUAUAGAAGGCGUUGACCCAA,20.5 nM,12.4 nM,–,–,–
AUCAAUCUAGGAUAUACAUGAGGAUCACCCAUGUCUUCAACCAAGGGCUCCACGACCUGUAGAAGGAGACAAAA,–,–,27 nM,22 nM,–
CUCGAGUCAGGAUAUAUUAACAGAACUUCCUAAAUGGACGAAUAGAAGGGACAUGAGGAUCACCCAUGUUUGGC,–,–,11.8 nM,11 nM,–
GUCGCAAUCCAGAAGGACGGGCUUGGCGAGUACGUAGGAUAUGGCAGUCACAUGAGGAUCACCCAUGUCAGGAAUUUAAUCAGG,53.8 nM,21.7 nM,–,–,–
GGUCGUGAUAAGGAUAUUGGCUGUCGUGCAAUCCAAGAAGGUAUCACAUGAGGAUCACCCAUGUACGCGUGUUG,–,–,44.1 nM,85.6 nM,–
AAAUAAGAGGAGAAGGGCAAAAUGUCGAACCGAGCAGGAUAUCCACAGAACAUGAGGAUCACCCAUGUGGUCAAACAGUACAAA,54.4 nM,39 nM,–,–,–
GUCAUUGCGGAGGAUAUAAAGCAAACCAAGAUGUUAGAAGGCCGGACAUGAGGAUCACCCAUGUGAUUGCACGC,–,–,17.6 nM,15 nM,–
AACGAUUAAUCGGCCGCCACUCACAUGAGGAUCACCCAUGUUGUUCUUCCAGGUGGUUCUGUUCCGAGGACCGGGAUUCCGUCCU,–,–,–,–,apparent Kd [9]: 55.1 nM; apparent Kd [10]: 57.5 nM
UACUCGACUUAGAAGGGUUUGUGGACAGCCAGUGGCGUGCGUACAUGAGGAUCACCCAUGUCUCAACAGGAUAUAAGCAUUAGC,–,–,35 nM,27 nM,–
GGUUGAUGGUCGGCCGCCACUGUUGGUGCCAUGAGUUAAGUAUAGCACAUGAGGAUCACCCAUGUCAGGACCGGGACUCUACCCG,–,–,–,–,apparent Kd [9]: 14.6 nM; apparent Kd [10]: 18.1 nM
UCUUCGUUGGCGUCACAAUUCAUGCAAUGCCGAGGACCGGUACGGCCGCCACUCGGACUAAUACAUGAGGAUCACCCAUGUCGUG,–,–,–,–,apparent Kd [9]: 123 nM; apparent Kd [10]: 102 nM
